From PubChem BioAssay AID624467 (The Scripps Research Institute Molecular Screening Center, 2012)
Values joined by “and” are separate entries in the source; they are usually repeats but may differ in a detail not shown here. Identical values can stand only once. The campaign covered roughly 360,000 compounds. About 3,600 (1%) were called active.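 Rule for the calls: active = activation above the mean activation of all test compounds in the run plus 3 SD (cut at about 38% in these data); inactive = the rest.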 The entries come from a sample that favours actives as a whole.

Target: Trace amine-associated receptor 1 (Homo sapiens) (UniProt Q96RJ0)
Sequence (Q96RJ0 whole entry, looked up): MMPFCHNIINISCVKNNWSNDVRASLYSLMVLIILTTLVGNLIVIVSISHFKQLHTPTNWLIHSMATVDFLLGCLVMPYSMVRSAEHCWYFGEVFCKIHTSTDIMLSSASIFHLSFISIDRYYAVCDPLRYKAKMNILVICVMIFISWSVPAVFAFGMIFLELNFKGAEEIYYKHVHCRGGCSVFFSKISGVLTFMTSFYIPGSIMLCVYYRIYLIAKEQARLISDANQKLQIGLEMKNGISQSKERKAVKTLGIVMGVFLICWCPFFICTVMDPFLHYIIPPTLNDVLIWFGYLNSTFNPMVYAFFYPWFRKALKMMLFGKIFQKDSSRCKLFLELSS
Experiment: human TAAR1 agonists, primary screen, Fluo-8 calcium fluorescence, CHO RD-HGA16 cells (AID 624467)
Conditions: CHO RD-HGA16 TAAR1, Fluo-8 calcium fluorescence; at 3 µM; active compounds read high; vehicle wells 0%, saturating PEA agonist 100%
Method in brief: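 Assay system – CHO-derived RD-HGA16 cells with stable Gα16 and human TAAR1 · Compound dosing – one-point dosing at 3 µM (nominal) · Incubation – 17-24 h seeding, 75 min 37 °C dye, 30 min RT · Measured by – kinetic Fluo-8 calcium fluorescence · Control set – DMSO vehicle as 0%, PEA at EC100 as 100% · Repeats – single well for each compound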

| SMILES | activation |
| --- | --- |
| CC1CCN(C(=O)CCc2nnc3ccc(NCc4ccco4)nn23)CC1 | 6.46% (inactive) |
| OC(c1ccccc1)(c1ccccc1)C1CCN(CCCOc2ccc(-c3ccsc3)cc2)CC1 | 35.3% (inactive) |
| N/C(=N\c1nc2ccccc2o1)NC(=O)C(Cc1ccccc1)N1C(=O)c2ccccc2C1=O (stereo not drawn) | -1.96% (inactive) |
| CCCCCCCCN1C(=O)[C@@H](CC(=O)NCc2ccc(C)o2)C[C@@]2(C(=O)OC)C1=C[C@H](C(C)(C)C)O[C@@H]2C | -1.18% (inactive) |
| COC(=O)C1=C(C)N(Cc2ccccc2C(F)(F)F)C(=NCc2ccc(OC)cc2)NC1c1cccc(C(F)(F)F)c1 (stereo not drawn) | 9.5% (inactive) |
| CN(C(=O)CN1C(=O)NC(C)(CCc2ccccc2)C1=O)c1ccccc1 (stereo not drawn) | 1.03% (inactive) |
| O=C(Nc1ccc(Cl)cc1)Nc1ccc(Oc2cccnc2)nc1 | 35.4% (inactive) |
| O=C1C=C(c2ccc(Cl)cc2)C(=O)N1Nc1ccccc1 | 58.9% (active) |
| CCCCc1c(-c2ccc(Br)cc2)ncn1CCc1ccccc1OC | 48% (active) |
| CCCCCCCCN1C(=O)[C@@H](CC(=O)NCc2ccccc2)C[C@@]2(C(=O)OC)C1=C[C@H](C(C)(C)C)O[C@@H]2C | -0.96% (inactive) |
| COc1cccc(N(CC(=O)N2CCc3ccccc3C2)S(C)(=O)=O)c1 | 47.3% (active) |
| C[C@H](O)[C@@H]1C(=O)N2CCc3c([nH]c4ccccc34)[C@@H]2C[C@@H]1N(C)C(=O)Nc1ccc(F)cc1 | 9.88% (inactive) |
| COc1cc(NC(=O)c2cncc(-c3ccc(C#N)cc3)c2)cc(C(=O)Nc2cccc(C(F)(F)F)c2)c1 | 7.65% (inactive) and 3.81% (inactive) |
| COc1ccc(-c2ccccc2C2Cc3nnccc3CN2C(=O)Nc2ccccc2)cc1 (stereo not drawn) | -0.83% (inactive) |
| CCOC(=O)c1cc(-c2ccc(Cl)s2)nc2c1c(C)nn2C | 12.8% (inactive) |
| COC(=O)[C@H](CCSC)NC(=O)Nc1ccc(OC)cc1 | -1.88% (inactive) |
| Cc1ccc(N2C(=O)CC(NCc3ccc4c(c3)OCO4)C2=O)cc1Cl (stereo not drawn) | 1.12% (inactive) |
| CC(C)C(=O)Nc1ccc2c(c1)oc1ccccc12 | 6.67% (inactive) |
| C#CCN([C@@H](C)C(=O)OCC)S(=O)(=O)c1ccc(Br)cc1F | -2.1% (inactive) |
| CCOC(=O)Cn1c2c(n(-c3ccc(F)cc3)c1=O)C=C(c1ccccc1)[C@@H](C)C(C(=O)N(C)C1CCCCC1)=C2 | -1.16% (inactive) |

| SMILES | activation |
| --- | --- |
| O=C(CN1CCSCC1)N/N=C/c1ccc(Cl)cc1 | 12.7% (inactive) |
| Cc1cc2oc(=O)cc(-c3ccccc3)c2c(C)c1-c1ccc(OC(F)(F)F)cc1 | 2.46% (inactive) |
| N#CNC1=NCN(CCc2ccccc2)CN1 | 63.9% (active) |
| Fc1ccc(NC(=S)N2CCc3[nH]c4ccccc4c3C2)cc1 | 51.5% (active) |
| COc1ccccc1CCn1cnc(-c2ccccc2)c1C(C)C | 8.43% (inactive) |
| C=CCN1C(=NC(=O)COc2ccccc2)SC2CS(=O)(=O)CC21 (stereo not drawn) | 2.44% (inactive) |
| C/C(COc1ccccc1)=N\NC(=O)c1nnn(-c2nonc2N)c1-c1ccc(C)cc1 | 6.16% (inactive) |
| O=C(NCCC1=CCCCC1)c1ccc(-n2cncn2)cc1 | 1.68% (inactive) |
| O=C(CSCc1ccc(Br)cc1)Nc1ccc(S(=O)(=O)N2CCCCCC2)cc1 | 23.4% (inactive) |
| Cc1nc(C(=O)NCc2ccccc2)sc1C1(C)CC(c2cccnc2)=NO1 (stereo not drawn) | 57.5% (active) |
| Nc1nc2c(ncn2[C@@H]2O[C@H](C(=O)N[C@H](Cc3ccccc3)C(=O)NCC3CCCCC3)[C@@H](O)[C@H]2O)c(=O)[nH]1 | 2.45% (inactive) |
| CC1CCc2sc(C(=O)N/N=C/C3CCCCC3)cc2C1 (stereo not drawn) | 5.23% (inactive) |
| COc1ccc(OC)c(NC(=O)c2ccc3c(c2)CCN3S(C)(=O)=O)c1 | 2.63% (inactive) |
| Fc1ccccc1CNC(=S)Nc1ccc(Cl)cc1 | 5.04% (inactive) |
| CSc1ccc(CCNC(=O)C2CCN(c3nnc(-n4cccc4)s3)CC2)cc1 | -0.88% (inactive) |
| COc1ccc(-c2cn[nH]c2-c2ccc(OC)cc2)cc1 | 5.38% (inactive) |
| COc1ccc(C(=O)NNC(=S)NC(=O)c2ccccc2)cc1 | 130% (active) |
| O=C(NS(=O)(=O)c1cccs1)[C@H]1O[C@@H](n2ccc(=O)[nH]c2=O)[C@H](O)[C@@H]1O | 0.38% (inactive) |
| COc1ccccc1CCNS(=O)(=O)c1cn(C)nc1C | 4.37% (inactive) |
| COc1ccc(-c2nc3n(c(=O)c2C#N)CCS3)c(OC)c1 | 1.68% (inactive) |

| SMILES | activation |
| --- | --- |
| Cc1nc2c(OCc3ccc(Cl)cc3)cccn2c1N(C)Cc1cccs1 | 0.87% (inactive) |
| CCCCCC(=O)NC(=S)NNC(=O)c1ccc([N+](=O)[O-])cc1 | 71.7% (active) |
| CCc1ccc(-c2nn(-c3ccccc3C)cc2C(=O)N2CCN(C3CCS(=O)(=O)C3)CC2)cc1 (stereo not drawn) | 1.27% (inactive) |
| COc1ccc(NC(=S)Nc2ccc(S(N)(=O)=O)cc2)c(C)c1 | 5.94% (inactive) |
| Cc1cccc(CN2CCC(CNC(=O)Nc3ccc(F)c(Cl)c3)CC2)c1 | 39.9% (active) |
| CCN(CC)C(=O)CS(=O)CC(=O)Nc1cc(OCCOC)c(Cl)cc1Cl (stereo not drawn) | 5.84% (inactive) |
| NC(=O)Nc1ccccc1C(=O)NCCc1ccccc1 | 10.1% (inactive) |
| Cc1ccsc1C(=O)NNC(=O)COc1ccc(Br)cc1 | 1.12% (inactive) |
| O=C(Nc1cccc(NC(=O)c2ccc(Br)cc2)c1)c1ccccc1 | 63.2% (active) |
| COC(=O)[C@]12C[C@H](CC(=O)NCc3ccc(C)o3)C(=O)N(CCC3=CCCCC3)C1=C[C@H](C(C)(C)C)O[C@@H]2C | -2.27% (inactive) |
| O=C(O)CC(SCC(=O)Nc1ccc(Br)cc1)C(=O)O (stereo not drawn) | 5.77% (inactive) |
| Brc1ccc(COCCc2cn(Cc3ccccc3)c3ccccc23)cc1 | 0.28% (inactive) |
| O=C(O)/C=C/c1ccc(S(=O)(=O)N2CCCCCC2)cc1 | 4.85% (inactive) |
| CCOC(=O)/C=C/c1ccccc1O | 0.06% (inactive) |
| COc1ccc(NS(=O)(=O)c2ccc(NC(=S)NC(=O)CC(C)C)cc2)cc1 | 42.2% (active) |
| O=C(NCc1ccc(F)cc1)C1CCC(CNc2c(N3CCOCC3)c(=O)c2=O)CC1 (stereo not drawn) | 0.31% (inactive) |
| COc1ccc(SSc2ccc(OC)cc2C(=O)O)c(C(=O)O)c1 | 3.23% (inactive) |
| Nc1ccn([C@@H]2O[C@H](C(=O)N[C@H]3CCCCNC3=O)[C@@H](O)[C@H]2O)c(=O)n1 | -0.44% (inactive) |
